The list is not random: actives were taken first. Their share in the collection is about 5.3%.
Mdm2-MdmX inh = disrupts the human Mdm2-MdmX interaction. inhibition, % at 8 µM. actives 3% (n = 330,000). SaOS-2 split-luciferase Mdm2/MdmX complementation, luminescence;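 active = inhibition of at least 50% at 8 µM in the primary screen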
Target sequence (O15151 whole entry, looked up): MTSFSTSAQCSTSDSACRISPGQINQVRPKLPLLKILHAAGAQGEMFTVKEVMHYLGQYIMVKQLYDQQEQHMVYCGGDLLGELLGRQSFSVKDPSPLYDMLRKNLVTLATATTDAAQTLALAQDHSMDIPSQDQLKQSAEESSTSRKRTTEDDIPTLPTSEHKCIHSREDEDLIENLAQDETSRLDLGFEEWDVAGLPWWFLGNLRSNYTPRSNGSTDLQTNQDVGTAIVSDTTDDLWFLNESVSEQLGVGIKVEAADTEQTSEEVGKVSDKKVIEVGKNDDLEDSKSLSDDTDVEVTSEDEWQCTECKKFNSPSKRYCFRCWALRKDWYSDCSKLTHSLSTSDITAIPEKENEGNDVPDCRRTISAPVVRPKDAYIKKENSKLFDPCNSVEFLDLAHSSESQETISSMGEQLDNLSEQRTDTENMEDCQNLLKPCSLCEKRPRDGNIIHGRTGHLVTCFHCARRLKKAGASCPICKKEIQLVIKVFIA
Target sequence (Q00987 whole entry, looked up): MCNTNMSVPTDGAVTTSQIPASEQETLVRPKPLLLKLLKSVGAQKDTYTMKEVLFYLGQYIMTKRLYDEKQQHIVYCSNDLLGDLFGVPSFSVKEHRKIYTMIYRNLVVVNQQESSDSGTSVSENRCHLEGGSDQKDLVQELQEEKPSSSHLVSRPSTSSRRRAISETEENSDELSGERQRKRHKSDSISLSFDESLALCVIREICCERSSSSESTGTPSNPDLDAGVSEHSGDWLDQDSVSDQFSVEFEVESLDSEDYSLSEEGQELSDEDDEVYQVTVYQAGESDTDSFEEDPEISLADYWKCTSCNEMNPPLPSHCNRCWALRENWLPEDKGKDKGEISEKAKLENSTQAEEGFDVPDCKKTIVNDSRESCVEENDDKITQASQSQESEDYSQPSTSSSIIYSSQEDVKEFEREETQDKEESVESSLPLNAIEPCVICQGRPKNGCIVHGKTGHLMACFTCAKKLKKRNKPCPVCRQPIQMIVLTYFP
NALP3 yeast inh = blocks the NALP3 inflammasome reconstituted in yeast; Yeast reconstituted NLRP3/ASC/caspase-1, beta-gal luminescence, 24 h; inhibition, % at 10 µM; actives 0.39% (n = 330,000);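 active = inhibition of 50% or more; inactive = inhibition below 50%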
Calb FLC = affects C. albicans growth with fluconazole. C. albicans CaCi-2 (fluconazole-resistant clinical isolate) + fluconazole, Alamar Blue growth, 48 h. growth inhibition, % (test concentration not listed). actives 0.57% (n = 300,000);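 active = growth inhibition above about 58% in most replicates, limit read from the data, passing the limit was not always enough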;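 also: all wells also contain fluconazole at 8 µg/ml as a sub-toxic cotreatment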
T cruzi repl = blocks replication of Trypanosoma cruzi | T. cruzi beta-gal in NIH3T3, luminescence, 90 h | AID 1885 | actives 1.4% (n = 300,000) | inhibition, % (concentration not given with the values);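 active = mean inhibition across valid replicates above about 55%, limit read from the data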;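 also: signal also drops with host cell toxicity which is not excluded here; higher percent means less beta-gal luminescence so fewer parasites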
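Read-out: Parasite load inhibition, % | Test system: Mouse NIH/3T3 fibroblasts infected with β-gal-expressing T. cruzi Tulahuen C4 | Amount: 5,000 cells/well | Medium: DMEM, 2% fetal bovine serum | Signal: GalScreen β-gal luminescence, detergent lysis, 60 min | Timing: 3 h attach, ≥90 h co-culture | Also added: Tulahuen C4 trypomastigotes, 5000/well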
Beta apoptosis = beta cell apoptosis inhibition; INS-1E cytokine-induced death, ATP luminescence, 48 h; percent of positive-control rescue, neutral wells zero; protection from apoptosis, % (no concentration beside the values); actives 0.8% (n = 300,000); AID 435005;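 active = Every replicate reaches about 75%, or at least half do and their mean reaches it too, limit read from the data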;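 also: higher means more ATP so stronger rescue from cytokine killing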
CSC inhib = cancer stem cell inhibition. inhibition, % at 7.5 µM. cancer stem cell-like cells viability, luminescence. actives 1.1% (n = 300,000); in the data active = inhibition above about 75%; tested in HMLE shEcad cells
Hits are given with their value.

How did N#Cc1c(N)nc(SCc2ccncc2)c(C#N)c1-c1cccs1 do in these assays?
Mdm2-MdmX inh: inactive; NALP3 yeast inh: inactive; Calb FLC: inactive; T cruzi repl: 64; Beta apoptosis: inactive; CSC inhib: inactive

What do the screens show for `CCOc1ccc(S(=O)(=O)N2CCOCC2)cc1NC(=O)C1CCC1`?
Mdm2-MdmX inh: inactive; NALP3 yeast inh: inactive; Calb FLC: inactive; T cruzi repl: inactive; Beta apoptosis: inactive

How did CN(Cc1ccccc1)CC(O)COc1ccc(CNCCc2ccncc2)cc1 (configuration not stated) do in these assays?
Mdm2-MdmX inh: inactive; NALP3 yeast inh: inactive; Calb FLC: inactive; T cruzi repl: 65.7; Beta apoptosis: inactive; CSC inhib: inactive

What do the screens show for `O=C(/C(=C/O)N=Nc1ccc(Cl)cc1)c1ccncc1`?
Mdm2-MdmX inh: inactive; NALP3 yeast inh: inactive; Calb FLC: inactive; T cruzi repl: inactive; Beta apoptosis: inactive; CSC inhib: 77

How did O=C(NCCC1CCCCN1S(=O)(=O)c1cccs1)C(=O)Nc1ccccc1 (configuration not stated) do in these assays?
Mdm2-MdmX inh: inactive; NALP3 yeast inh: inactive; Calb FLC: inactive; T cruzi repl: inactive; CSC inhib: inactive

How did COc1ccc(C(=O)Nc2nnc(S(=O)(=O)N3CCC(C)CC3)s2)cc1OC do in these assays?
Mdm2-MdmX inh: inactive; NALP3 yeast inh: inactive; Calb FLC: inactive; T cruzi repl: inactive; Beta apoptosis: inactive; CSC inhib: inactive

What do the screens show for `Cc1cc(C)c(C#N)c(SCC(=O)Nc2nnc(-c3ccccc3)s2)n1`?
Mdm2-MdmX inh: inactive; NALP3 yeast inh: inactive; Calb FLC: inconclusive; T cruzi repl: 55.0; Beta apoptosis: inactive; CSC inhib: inactive

What do the screens show for `COc1ccc(COC(=O)C2=C(C)NC(=O)NC2c2ccc(O)c(OC)c2)cc1` (configuration not stated)?
Mdm2-MdmX inh: inactive; NALP3 yeast inh: inactive; Calb FLC: inactive; T cruzi repl: inactive; Beta apoptosis: inactive; CSC inhib: inactive

How did CCC(=NC)C1=C(O)CC(c2ccccc2)CC1=O (configuration not stated) do in these assays?
Mdm2-MdmX inh: inactive; NALP3 yeast inh: inactive; Calb FLC: inactive; T cruzi repl: inactive; CSC inhib: inactive

How did COc1cccc(C(C(=O)NC2CCCC2)N(C(=O)c2ccco2)c2ccc(-n3cnnn3)c(C)c2)c1OC (configuration not stated) do in these assays?
Mdm2-MdmX inh: inactive; NALP3 yeast inh: inactive; Calb FLC: 92; T cruzi repl: inactive; Beta apoptosis: inactive; CSC inhib: inactive

What do the screens show for `CCn1cc([N+](=O)[O-])c(C(=O)N2N=C(c3ccccc3)CC2c2ccc([N+](=O)[O-])cc2)n1` (configuration not stated)?
Mdm2-MdmX inh: inactive; NALP3 yeast inh: inactive; Calb FLC: inactive; T cruzi repl: inactive; Beta apoptosis: inactive; CSC inhib: inactive

What do the screens show for `COC(=O)[C@H](CC(C)C)N(Cc1ccccc1)S(=O)(=O)N(Cc1ccc(OC)cc1)[C@@H](CC(C)C)C(=O)OC`?
Mdm2-MdmX inh: inactive; NALP3 yeast inh: inactive; Beta apoptosis: 116.2; CSC inhib: inactive

Results for Nc1nc(Nc2ccccc2)nc(NC2CCCCC2)c1[N+](=O)[O-] ?
Mdm2-MdmX inh: inactive; NALP3 yeast inh: inactive; Calb FLC: inactive; T cruzi repl: inactive; Beta apoptosis: inactive; CSC inhib: 104

How did COc1cccc(-c2sc3ccc(OC)cc3c2C#CC2(O)CCCCC2)c1 do in these assays?
Mdm2-MdmX inh: inactive; NALP3 yeast inh: inactive; Beta apoptosis: inactive; CSC inhib: 105

How did CC(C)(C)NC(=O)NC(=O)CN1CCCc2ccccc21 do in these assays?
Mdm2-MdmX inh: inactive; NALP3 yeast inh: inactive; Calb FLC: 114.2; Beta apoptosis: inactive; CSC inhib: inactive

How did COc1ccc(C2=CSC3=NNC4(CCCCC4)NN23)cc1 do in these assays?
Mdm2-MdmX inh: inactive; NALP3 yeast inh: inactive; Calb FLC: 111.9; T cruzi repl: inactive; Beta apoptosis: inactive; CSC inhib: inactive

What do the screens show for `O=[N+]([O-])c1cccc2ccc(/C=C/c3ccc(Cl)cc3)nc12`?
Mdm2-MdmX inh: inactive; NALP3 yeast inh: inactive; Calb FLC: inactive; T cruzi repl: inactive; Beta apoptosis: inactive; CSC inhib: inactive

What do the screens show for `CSc1ccc(/C=N/Nc2ccc(Cl)c(C(=O)O)c2)cc1`?
Mdm2-MdmX inh: inactive; NALP3 yeast inh: inactive; Calb FLC: inactive; T cruzi repl: inactive; Beta apoptosis: inactive; CSC inhib: inactive

Results for CCOC(=O)c1c(NC(=O)Nc2ccc(Cl)cc2)sc(C)c1C ?
Mdm2-MdmX inh: inactive; NALP3 yeast inh: inactive; Calb FLC: inactive; T cruzi repl: inactive; Beta apoptosis: inactive; CSC inhib: inactive

What do the screens show for `COc1ccc(N=N/C(=C\O)C(=O)c2cccs2)cc1`?
Mdm2-MdmX inh: inactive; NALP3 yeast inh: inactive; Calb FLC: inactive; T cruzi repl: inactive; CSC inhib: 88

How did COc1ccc(CNCc2cc3c(C(C)(C)C)nn(-c4ccccc4)c3[nH]c2=O)cc1 do in these assays?
Mdm2-MdmX inh: inactive; NALP3 yeast inh: inactive; Calb FLC: inactive; T cruzi repl: inactive; Beta apoptosis: inactive; CSC inhib: inactive

How did CC1S/C(=N/N=C/c2cccc([N+](=O)[O-])c2)NC1=O (configuration not stated) do in these assays?
Mdm2-MdmX inh: inactive; NALP3 yeast inh: inactive; Calb FLC: inactive; T cruzi repl: inactive; Beta apoptosis: inactive; CSC inhib: 88

How did Nc1nnc(N)c2ccccc12 do in these assays?
Mdm2-MdmX inh: inactive; NALP3 yeast inh: inactive; Calb FLC: inactive; T cruzi repl: inactive; Beta apoptosis: inactive; CSC inhib: inactive

What do the screens show for `COc1ccccc1/C=C1\SC(=S)N(NS(=O)(=O)c2ccccc2)C1=O`?
Mdm2-MdmX inh: inactive; NALP3 yeast inh: inactive; Calb FLC: 91; T cruzi repl: inactive; Beta apoptosis: inactive; CSC inhib: inactive

How did CCN1C/C(=C/c2cccs2)c2nc3ccccc3c(C(=O)O)c2C1 do in these assays?
Mdm2-MdmX inh: inactive; NALP3 yeast inh: inactive; Calb FLC: inactive; T cruzi repl: inactive; Beta apoptosis: inactive; CSC inhib: inactive

What do the screens show for `COCCCNc1nc(N)c([N+](=O)[O-])c(NCc2ccccc2)n1`?
Mdm2-MdmX inh: inactive; NALP3 yeast inh: inactive; Calb FLC: inactive; T cruzi repl: inactive; Beta apoptosis: inactive; CSC inhib: inactive

How did C=CCn1c(SCc2c(C)noc2C)nc2sc3c(c2c1=O)CCCCC3 do in these assays?
Mdm2-MdmX inh: inactive; NALP3 yeast inh: inactive; Calb FLC: inactive; T cruzi repl: inactive; CSC inhib: 94

Results for COc1ccc(NC(=O)Cn2nnc(C(=O)NCc3ccccc3OC)c2N)cc1Cl ?
Mdm2-MdmX inh: inactive; NALP3 yeast inh: inactive; Calb FLC: inactive; T cruzi repl: inactive; Beta apoptosis: inactive; CSC inhib: inactive

Results for COc1ccc(-n2nnnc2-c2cnc3cc4c(cc3c2C)OCO4)cc1 ?
Mdm2-MdmX inh: inactive; NALP3 yeast inh: inactive; Calb FLC: inactive; T cruzi repl: inactive; Beta apoptosis: inactive; CSC inhib: inactive
